Reference: ChEMBL document CHEMBL1148344, “3-(2-aminoalkyl)-1-(2,6-difluorobenzyl)-5- (2-fluoro-3-methoxyphenyl)-6-methyl-uracils as orally bioavailable antagonists of the human gonadotropin releasing hormone receptor” (J Med Chem, 2004)

Key:
[1] = biological target: T1, Gonadotropin-releasing hormone receptor (Homo sapiens, UniProt P30968); assay: Binding affinity towards human gonadotropin releasing hormone receptor using des-Gly10[125I]Tyr5,D-Leu6,NMeLeu7,Pro9-NEt]GnRH as radioligand expressed in HEK293 cells; format: cell-based
T1 sequence (P30968 whole entry): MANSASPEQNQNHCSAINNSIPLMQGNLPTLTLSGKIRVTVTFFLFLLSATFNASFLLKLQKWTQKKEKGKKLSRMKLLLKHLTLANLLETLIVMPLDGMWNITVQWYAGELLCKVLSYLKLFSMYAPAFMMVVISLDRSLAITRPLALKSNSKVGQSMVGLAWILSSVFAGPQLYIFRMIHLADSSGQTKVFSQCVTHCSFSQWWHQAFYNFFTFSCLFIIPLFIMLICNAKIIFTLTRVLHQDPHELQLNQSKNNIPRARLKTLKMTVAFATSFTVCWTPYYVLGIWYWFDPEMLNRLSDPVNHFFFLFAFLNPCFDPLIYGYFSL
In short: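 Competitive displacement at cloned human GnRH receptor expressed in HEK293 cells, 96-well filtration format. Three to eight independent experiments.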

[2] = Volume of distribution in mouse; format: ADME, organism-based; details: in vivo
In short: (§1)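 Mice dosed orally and intravenously at 10 mg/kg. Pharmacokinetic parameters derived from plasma exposure after each route.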

[3] = Clearance in mouse; format: ADME, organism-based; details: in vivo; in short: as §1
[4] = Bioavailability in mouse; format: ADME, organism-based; details: in vivo; in short: as §1
[5] = Half life in mouse; format: ADME, organism-based; details: in vivo; in short: as §1
[6] = biological target: T2, Gonadotropin-releasing hormone receptor (Rattus norvegicus, UniProt P30969); assay: Tested for binding affinity towards rat gonadotropin releasing hormone receptor
T2 sequence (P30969 whole entry): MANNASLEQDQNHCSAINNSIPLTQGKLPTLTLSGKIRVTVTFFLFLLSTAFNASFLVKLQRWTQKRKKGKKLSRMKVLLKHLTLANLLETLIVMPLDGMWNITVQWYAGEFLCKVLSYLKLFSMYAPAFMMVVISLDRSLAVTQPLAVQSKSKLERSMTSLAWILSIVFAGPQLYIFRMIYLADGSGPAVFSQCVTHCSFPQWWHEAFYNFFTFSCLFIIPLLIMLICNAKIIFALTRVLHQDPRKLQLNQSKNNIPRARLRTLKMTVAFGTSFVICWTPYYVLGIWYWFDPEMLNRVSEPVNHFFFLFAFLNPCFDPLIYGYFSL

[7] = Inhibitory concentration of compound against GnRH stimulated calcium flux in transfected cells; format: functional, cell-based
In short: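 GnRH-stimulated Ca2+ flux measured in hGnRH receptor-transfected cells. Inhibition tested across a concentration series, with IC50 taken from the dose-response curve.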

SMILES | Ki [1] [nM] | other results
COc1cccc(-c2c(C)n(Cc3c(F)cccc3F)c(=O)n(C[C@H](NC(C)C)C3CCCCC3)c2=O)c1F | 23 | 
COc1cccc(-c2c(C)n(Cc3c(F)cccc3F)c(=O)n(C[C@H](NC(C)C)C3CCCC3)c2=O)c1F | 12 | 
COc1cccc(-c2c(C)n(Cc3c(F)cccc3F)c(=O)n(C[C@@H](N)CC(C)C)c2=O)c1F | 39 | 
COc1cccc(-c2c(C)n(Cc3c(F)cccc3F)c(=O)n(C[C@H](N)C(C)C)c2=O)c1F | 51 | 
COc1cccc(-c2c(C)n(Cc3c(F)cccc3F)c(=O)n(C[C@@H](C)N)c2=O)c1F | 595 | 
COc1cccc(-c2c(C)n(Cc3c(F)cccc3F)c(=O)n(C[C@H](N)Cc3ccccc3)c2=O)c1F | 66 | 
COc1cccc(-c2c(C)n(Cc3c(F)cccc3F)c(=O)n(C[C@H](N)CC(C)(C)C)c2=O)c1F | 71 | 
COc1cccc(-c2c(C)n(Cc3c(F)cccc3F)c(=O)n(C[C@H](C)NCc3ccccc3)c2=O)c1F | 51 | Vd [2]: 7.9 L/kg; clearance [3]: 81.3 mL/min/kg; bioavailability [4]: 3%; half-life [5]: 66 min
COc1cccc(-c2c(C)n(Cc3c(F)cccc3F)c(=O)n(C[C@@H](N)C(C)C)c2=O)c1F | 973 | 
COc1cccc(-c2c(C)n(Cc3c(F)cccc3F)c(=O)n(CC(N)C3CCCCC3)c2=O)c1F (single isomer, unassigned) | 46 | 
COc1cccc(-c2c(C)n(Cc3c(F)cccc3F)c(=O)n(C[C@@H](CC(C)C)NC(C)C)c2=O)c1F | 12 | 
COc1cccc(-c2c(C)n(Cc3c(F)cccc3F)c(=O)n(C[C@H](N)C3CCCC3)c2=O)c1F | 10 | 
COc1cccc(-c2c(C)n(Cc3c(F)cccc3F)c(=O)n(C[C@@H](N)CCc3ccccc3)c2=O)c1F | 965 | 
COc1cccc(-c2c(C)n(Cc3c(F)cccc3F)c(=O)n(C[C@@H](N)Cc3ccccc3)c2=O)c1F | 16 | Vd [2]: 4.9 L/kg; clearance [3]: 65.6 mL/min/kg; bioavailability [4]: 11%; half-life [5]: 54 min
COc1cccc(-c2c(C)n(Cc3c(F)cccc3F)c(=O)n(C[C@H](C)N)c2=O)c1F | > 10000 | 
COc1cccc(-c2c(C)n(Cc3c(F)cccc3F)c(=O)n(C[C@@H](N)C3CCCC3)c2=O)c1F | 94 | 

Compounds with a lower Ki [1], results first:

Ki [1] [nM] | SMILES | other results
8.1 | CN[C@@H](Cc1ccccc1)Cn1c(=O)c(-c2cccc(OC)c2F)c(C)n(Cc2c(F)cccc2F)c1=O | Vd [2]: 6.9 L/kg; clearance [3]: 97.2 mL/min/kg; bioavailability [4]: 42%; half-life [5]: 48 min; Ki [6]: 11000 nM; IC50 [7]: 20 nM
7.9 | COc1cccc(-c2c(C)n(Cc3c(F)cccc3F)c(=O)n(C[C@H](Cc3ccccc3)N(C)C)c2=O)c1F | 
6.5 | COc1cccc(-c2c(C)n(Cc3c(F)cccc3F)c(=O)n(C[C@H](N)C3CCCCC3)c2=O)c1F | Vd [2]: 7.3 L/kg; clearance [3]: 65.4 mL/min/kg; bioavailability [4]: 11%; half-life [5]: 78 min; IC50 [7]: 60 nM
6.4 | COc1cccc(-c2c(C)n(Cc3c(F)cccc3F)c(=O)n(C[C@H](N)CC(C)C)c2=O)c1F | Vd [2]: 3.9 L/kg; clearance [3]: 65.7 mL/min/kg; bioavailability [4]: 6%; half-life [5]: 42 min
4.1 | COc1cccc(-c2c(C)n(Cc3c(F)cccc3F)c(=O)n(C[C@@H](C3CCCCC3)N(C)C)c2=O)c1F | 
2.4 | COc1cccc(-c2c(C)n(Cc3c(F)cccc3F)c(=O)n(C[C@H](C3CCCC3)N(C)C)c2=O)c1F | 
1.2 | CN[C@H](CC(C)C)Cn1c(=O)c(-c2cccc(OC)c2F)c(C)n(Cc2c(F)cccc2F)c1=O | 
0.6 | COc1cccc(-c2c(C)n(Cc3c(F)cccc3F)c(=O)n(C[C@@H](C3CCCC3)N(C)C)c2=O)c1F | 
